Data: ChEMBL document CHEMBL4513216, “Probing the Open Global Health Chemical Diversity Library for Multistage-Active Starting Points for Next-Generation Antimalarials” (ACS Infect Dis, 2020)

Experiment: Toxicity liver stage against HepG2, at 10uM
Type: cell-based
Design: test concentration 10 uM, cell line HepG2-A16-CD81EGFP
Conditions: human, HepG2-A16-CD81EGFP cells; read-out: INHIBITION
How it was run: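 Uninfected HepG2-A16-CD81EGFP cells, 3 × 10^3 per well, 1536-well, plated on prespotted compound at 10 μM final, parasite-free screening media added to match infected plates; puromycin 10 μM positive, DMSO 0.5% negative; run in parallel with 48 h PbLuc assay at 37 °C, 5% CO2; viability by CellTiter-Glo luminescence, normalized to controls.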

Row | SMILES | cytotoxicity at 10 µM
1 | CCCc1cnc(C)nc1N1CCC2(CCCO2)CC1 | -13.4%
2 | O=C(c1cccnc1Oc1ccc(Cl)cc1)N1CC[C@@H](O)C1 | -3.36%
3 | O=C(Nc1ccccc1)C1CN(CC2CC2)CC12CCOCC2 (stereo not drawn) | -6.36%
4 | Cc1ccc(C(=O)N(C)Cc2cc(Br)cs2)c(=O)[nH]1 | -0.782%
5 | O=C1NCC(c2ccc(F)cc2)Cc2[nH]c(CCN3CCCC3)nc21 (stereo not drawn) | -0.65%
6 | O=C(c1ccc(O)nc1)N1Cc2ccccc2OC2(CCOCC2)C1 | -44.2%
7 | COc1cccc2ccc(CN3CCN(c4ncccn4)CC3)nc12 | -2.13%
8 | CS(=O)(=O)c1ccc(-c2cc(C3CC3)c(C#N)c(N)n2)cc1 | -8.11%
9 | Cc1noc(-c2ccnc(N3CCC(N4CCCC4)CC3)c2)n1 | 0.409%
10 | CC(C)c1ncc(CN2C[C@@H](CN3CCCC3)[C@@H](CO)C2)cn1 | -7.3%
11 | CNC(=O)c1cccc(CN2CCC(N(C)Cc3nnc(C)o3)C2)c1 (stereo not drawn) | 8.75%
12 | CN1CCN(Cc2ccco2)Cc2cccnc21 | 2.04%
13 | Cc1nc(-c2ccncc2)ncc1C(C)NC(=O)C1=NN(C)C(=O)CC1 (stereo not drawn) | -0.205%
14 | COc1nn(C)cc1C(=O)N1CCC(c2nnc(C(C)C)o2)CC1 | 13.5%
15 | CN(C)CCNCCC(Cc1ccccc1)C1CCOC(C)(C)C1 (stereo not drawn) | 1.51%
16 | COC1CCC[C@@H]2CN(Cc3csc(C)n3)C[C@H]12 (stereo partly drawn) | -110%
17 | Cc1cccc(C(=O)N(C)C2CCN(c3ccccn3)CC2)c1C | 1.84%
18 | CCCn1nc2c(cc1=O)CN(CC(=O)Nc1cc(C)no1)CC2 | -4.59%
19 | Cc1cc(C)nc(N2CCC(c3cncc(-n4ccnc4)n3)CC2)n1 | -8.66%
20 | CCc1ccc(NC(=O)CC2Cn3ncnc3NC2=O)cc1 (stereo not drawn) | 6.47%
21 | COC(=O)CSc1nnc(CCNC(=O)OC(C)(C)C)o1 | 4.34%
22 | O=C(Cc1ccon1)NC1CCCN(c2ccccc2F)C1=O (stereo not drawn) | -2.03%
23 | CCOC(C)c1nccn1CC(=O)Nc1cc(C)on1 (stereo not drawn) | -5.58%

Row | SMILES | cytotoxicity at 10 µM
24 | CNc1cc(N2CCCC2CNCc2csc(C)n2)ncn1 (stereo not drawn) | -9.71%
25 | CCCS(=O)(=O)NCc1cccnc1Oc1ccc(C)nc1 | -1.15%
26 | CCOCC(=O)NCC(CC)(OC)c1ccccc1 (stereo not drawn) | -0.478%
27 | CCOC(C)c1nc(CN2CCN(Cc3cccnc3)CC2)cs1 (stereo not drawn) | 3.59%
28 | CC1CCC(NC(=O)NCC(C)(C)CCS(C)(=O)=O)CC1 (stereo not drawn) | 9.61%
29 | CCC1(CC)Cc2ccccc2-c2nc(CN(C)C)nc(O)c21 | -8.95%
30 | Cn1cnc(S(=O)(=O)NCCCN2CCCC2=O)c1Cl | -12.1%
31 | O=C(CCSc1ccccc1)NCCn1nc2ccccn2c1=O | -6.09%
32 | Cc1ncsc1C(=O)NCc1ccc(-c2n[nH]cc2C(=O)N(C)C)cc1 | 0.522%
33 | O=C1COC2(CCN(CC3CC3)CC2)CN1c1ccccc1 | -14.6%
34 | CNC(=O)CCc1cc(C2CCCN2C(=O)CO)nc(C)n1 (stereo not drawn) | -0.785%
35 | Cc1nc(Cn2c3c(ccc2=O)CC(NC(C)C)CC3)cs1 (stereo not drawn) | 6.39%
36 | Cc1ccc(OCC(O)CN2CCc3c(ncn3C3CC3)C2)cc1 (stereo not drawn) | 0.2%
37 | CC(C)NC(=O)C1CN(Cc2ccsc2)Cc2ccnn2C1 (stereo not drawn) | -5.03%
38 | CN1CCN(C(=O)c2cc3sccc3n2Cc2ccccc2)CC1 | 4.38%
39 | CCn1nnc2c1C(COC)CN(C(=O)COc1ccccc1)C2 (stereo not drawn) | -17.1%
40 | Cc1nccn1CC1CCCN(C(=O)Cc2ccsc2)C1 (stereo not drawn) | 16.2%
41 | O=C1COc2ccc(C(=O)N3CCCC(n4ccnc4)C3)cc2N1 (stereo not drawn) | -13.5%
42 | COc1cc2nc(C)n(CC(=O)NCCCN(C)C)c(=O)c2cc1OC | 2.11%
43 | Cc1cncc(C2CCCN(C(=O)c3c[nH]c(=O)[nH]c3=O)C2)n1 (stereo not drawn) | 1.92%
44 | C[C@@H]1C[C@H]2CN(C(=O)C3=CCCC3)C[C@H]2O1 | 0.199%
45 | COc1cc(N2CCCn3cnc(COC(C)C)c3C2)ncn1 | -5.3%
46 | Cc1cc(C(=O)N2CCCC(O)(CN3CCCC3)C2)ccc1Cl (stereo not drawn) | 1.6%

Row | SMILES | cytotoxicity at 10 µM
47 | Cn1cc(C(=O)Nc2ccnc(Oc3ccccc3)c2)ccc1=O | -4.5%
48 | Cc1ccc2nc(C3CCN(CCO)CC3)nn2c1 | -1.23%
49 | CCN1CCC(NC(=O)CN2CCc3c(nc(C4CC4)n3C)C2)CC1 | -10.2%
50 | Cn1ccc(C(=O)N2CCC[C@]3(C[C@@H](OCc4ccccn4)CO3)C2)n1 | 0.333%
51 | CC(C(=O)NCCOc1ccc(F)cc1)n1cncn1 (stereo not drawn) | -1.46%
52 | O=C(NCC1CCOC1)c1csc(-c2cccc(Cl)c2)n1 (stereo not drawn) | -7.41%
53 | CC(=O)c1c(C)nn(CC(=O)Nc2ccc(F)cc2)c1C | -72%
54 | CCCOCC(=O)Nc1ncc(I)cc1C | 1.46%
55 | CCc1cc(=O)n(CC(=O)N2CCCCC2)c(-c2cccc(F)c2)n1 | 11.4%
56 | O=C(c1c[nH]cn1)N1CCC(F)(F)C2(CCN(c3ccccn3)C2)C1 (stereo not drawn) | 11%
57 | COc1cccc(CC(=O)N2CCc3ncnc(NCCO)c3CC2)c1 | -4.12%
58 | CSCC(CCO)NC(=O)Nc1ccc(C)cc1Br (stereo not drawn) | -11.8%
59 | CCc1nc(COc2ccc(N(C)C(C)=O)cc2)no1 | -0.408%
60 | CS(=O)(=O)N1CCC(NC(=O)COc2cccc(Cl)c2)CC1 | -5.59%
61 | CC(=O)N1CCCC(Cc2cncc(Br)c2)C1 (stereo not drawn) | -9.02%
62 | O=C(NCc1ccc2c(c1)OCO2)[C@@H]1C=CCN1c1ncccn1 | 0.146%
63 | Cc1ccc(NC(=O)CC2Cn3ncnc3NC2=O)cc1C (stereo not drawn) | 10.5%
64 | O=C(c1cccc2c1OCCO2)N1CCCC(n2cccn2)C1 (stereo not drawn) | -3.73%
65 | CC1(C)CN(C(=O)c2occc2COc2cccc(C#N)c2)CCO1 | 8.18%
66 | COc1cc(NC2CCN(C3CCS(=O)(=O)CC3)CC2)ncn1 | 1.64%
67 | Cn1ccnc1CN1CCN(c2ccc(C#N)cc2F)CC1 | -2.06%
68 | CN1CCC2(CCN(C(=O)c3ccccc3)CC2)C1 | -2.36%
69 | COCCN1CC[C@]2(CN(Cc3cccnc3)C[C@H]2C)C1=O | -4.66%

Row | SMILES | cytotoxicity at 10 µM
70 | Cc1ccc([C@@H]2CN(C(=O)c3cc[nH]c3)C[C@H]2NC(=O)C2CC2)cc1 | -7.59%
71 | N#Cc1c(Cl)nsc1N1CCN(CC2CC2)CC1 | 28.5%
72 | CCN(CC)c1ccc2ccc(C(=O)N(CCOC)CCOC)cn12 | 1.15%
73 | O=C(O)c1cc(-c2ccncc2)cc(S(=O)(=O)NCc2ccccn2)c1 | -51.9%
74 | Cc1cccc(-c2nccn2C2CC(=O)N(C(C)C)C2)n1 (stereo not drawn) | 5.62%
75 | Cc1nc(CN2C[C@@H]3CN(c4ncccn4)C[C@@H]3C2=O)cs1 | 5.16%
76 | Cc1nc(C2CCCN(C(=O)COCCc3ccccc3)C2)no1 (stereo not drawn) | -11.1%
77 | Cc1nc(C)c2c(n1)CCN(Cc1ccco1)CC2 | -0.141%
78 | O=C(c1ccc2ccccc2c1)C1CCCN(C(=O)Cn2cncn2)C1 (stereo not drawn) | 2.6%
79 | CC(C)CCC(=O)N1CCCC2(CCN(Cc3ccccc3C#N)C2)C1 (stereo not drawn) | 0.129%
80 | COc1c(CNCc2cccc(CN(C)C)c2)c(C)nn1C | -9.95%
81 | COc1ncnc2c1CCN(Cc1cccc(C)n1)CC2 | -146%
82 | CN(Cc1cc(C(C)(C)C)n[nH]1)C(=O)c1ccc2nccn2c1 | -7.01%
83 | Cc1nnsc1-c1nnc2sc(C3CCC3)nn12 | -7.86%
84 | COc1ncc(CN2CCOC(C)(C(=O)N3CCOCC3)C2)cn1 (stereo not drawn) | -9.49%
85 | CCc1noc(C(C)N(C)CC(=O)Nc2cccc(C)n2)n1 (stereo not drawn) | 0.407%
86 | COCC(=O)N1CCC2(CCN(Cc3cccnc3)C2)CC1 | -2.42%
87 | COc1ccc2nc(C[C@@H]3C[C@@H](C(C)C)[C@H](CN(C)C)C=C3C)[nH]c2n1 | 5.09%
88 | O=C(c1ccc(C2CCCO2)s1)N1CCN(c2ccccc2F)CC1 (stereo not drawn) | -15.1%
89 | CC(C)(C)c1ncc(C(=O)NCCNC(=O)Cc2ccccc2)s1 | -6.44%
90 | COCCN1CCN(c2nc(C3CCCC3)nc3c2cnn3C)CC1 | -1.91%
91 | CN(C(=O)CSc1ncc[nH]1)c1ccccc1 | 11.1%
92 | CC(C)CC(=O)N1C[C@@H]2CCN(c3ncccn3)C[C@@H]2C1 | -1.63%

Row | SMILES | cytotoxicity at 10 µM
93 | CNC(=O)c1cccc(CNC(C)c2cc(Cl)ccc2OC)c1 (stereo not drawn) | 10.3%
94 | O=c1oc(-c2ccc(F)cc2)nn1CC1CCOC1 (stereo not drawn) | 5.53%
95 | COc1ccc(CN2C[C@@H]3CCCO[C@@H]3[C@H](NS(C)(=O)=O)C2)cc1 | -2.83%
96 | O=C(CCSc1ccccc1F)N1CCN(c2cnccn2)CC1 | -51.7%
97 | CC(C)n1ccnc1CN1CCOC(CCc2ccccc2)C1 (stereo not drawn) | -132%
98 | O=C(CCc1nc2cc(Br)cnc2[nH]1)NCCCN1CCOCC1 | -2.67%
99 | Cc1ncccc1Oc1cncc(C2CCCN2Cc2cncn2C)n1 (stereo not drawn) | -32.8%
100 | COc1ccccc1C1CNCCN1C(=O)c1ccc(F)cc1 (stereo not drawn) | 0.57%
101 | Cc1ccc(NC(=O)N(CCO)CCO)c(OCc2ccccc2)c1 | 18.4%
102 | Cc1cccc(-c2nc(CN3CCCCC3Cn3cncn3)no2)c1 (stereo not drawn) | -3.2%
103 | O=S1(=O)CCC(S(=O)(=O)c2cccc(S(=O)(=O)N3CCOCC3)c2)C1 (stereo not drawn) | 3.42%
104 | COc1ccnc(NC(=O)c2ccsc2)c1 | -0.747%
105 | CN(Cc1ccncc1)C(=O)Nc1cnn(CC2CCCO2)c1 (stereo not drawn) | -0.291%
106 | c1ncc2c(n1)CN(Cc1cn3ccsc3n1)CC2 | 11.3%
107 | CN1CCCC1c1ccnc2nccn12 (stereo not drawn) | 6.84%
108 | CCOc1nn(CC)cc1-c1nnc(SCC)n1C | 1.81%
109 | Cc1c(Cl)c(C(=O)N2C[C@@H](C(=O)O)[C@H](c3cccnc3)C2)nn1C | 6.21%
110 | COc1ccc(F)cc1-n1cnc(CCNC(C)=O)c1 | 13.7%
111 | CN(C)C(=O)N1CCC2(CC1)NC(=O)c1ccccc12 | -10.1%
112 | O=C1CCC(C(=O)N2CCC(Cn3cc(C4CCCC4)nn3)CC2)=NN1 | 5.14%
113 | Cc1cc(CN(C)C(=O)NCc2ccnc(SC(C)(C)C)c2)no1 | 10.4%
